These results are taken from PubChem BioAssay.

Activity calls are given as the source filed them.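 How the source made its calls, unless noted: active means viability at or below 10% of carrier control in both of two separate runs; inconclusive means viability at or below 10% in only one of the two runs; inactive means the rest.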

Assay [1] in a line: Her2 expression decrease, cell viability multiplex – SKBR3 breast tumor cells, AlphaScreen, ATP viability, primary screen (AID 461;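 active means Her2 level under about 52% in both replicate screens, with viability over 70% of control, limit read from the data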;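 on Her2 level: lower value means less Her2 protein in the cells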;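 on viability: percent of carrier control wells set as 100% viability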). Conditions: SKBR3 Her2 protein level, 18-24 h, measured here: SKBR3 viability, ATP luminescence, at 10 µM. (Bead proximity is the source of the signal in Alpha formats.)
Assay [2] has as its target Receptor tyrosine-protein kinase erbB-2 (Homo sapiens) (UniProt P04626). The assay is described as above. Conditions: 18-24 h, at 10 µM, stronger effect = lower value.
Assay [3] in a line: reduced viability of SK-BR-3 breast cancer cells – cell-based, 24 h, human, pilot screen (AID 572).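 Further: compound exposure lasted between 18 and 24 h rather than exactly 24 h; 100% = carrier-treated control wells.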 Conditions: SK-BR-3 viability, CellTiter-Glo luminescence, at 10 µM, stronger effect = lower value. For orientation: In ATP-based viability assays light output follows the ATP content of the culture.
Assay [4] in a line: HUVEC growth inhibition – cell-based, human, primary screen (AID 575;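 active means viability at or below 30% in both replicate assays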;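 further: 100% = median of untreated cell wells with 0.1% DMSO on each plate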). Conditions: HUVEC proliferation, CellTiter-Glo luminescence, 72 h; at 10 µM; stronger effect = lower value. In a few lines:
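System – primary HUVEC, no more than 12 passages · Medium – Low-serum (2% FBS) EBM, supplemented · Times – 72 h exposure, 37 °C, 5% CO2, 30 min RT equilibration · Measured by – luminescent ATP assay · Read-out – % viability relative to median vehicle-well signal on each plate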

The nature of assay [5]: H69AR cell proliferation blockers – human, duplicate replicates, primary screen (AID 580;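 active means viability at or under a set limit in both replicates, limit being median viability minus 3 SD, cut at about 48% in these data, passing the limit was not always enough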;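 further: 100% = mean luminescence of untreated wells and 0% = no signal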). To be noted: H69AR lung tumor cells viability, ATP luminescence, 72 h; at 10 µM; stronger effect = lower value.
A short description of assay [6]: MRP1 drug-resistance reversers in H69AR cells – cell-based, doxorubicin co-treatment, pilot screen (AID 601;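 active means viability loss from added drug above about 55%, and viability with drug at most 40%, in both replicates, limit read from the data, passing the limit was not always enough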). To be noted: CellTiter-Glo, 72 h, at 10 µM; for differential viability (reversal): stronger effect = higher value.
Assay [7] can be described thus: yeast transport mutant growth inhibition pilot in 384-well plates, post-Golgi transport modulator project (AID 636; in the data active means inhibition above about 31%). Conditions: absorbance 615 nm, about 18 h, stronger effect = higher value.
The nature of assay [8]: growth suppression of yeast trafficking mutant, preliminary HTS, modulators of trafficking downstream of Golgi apparatus project, 1536-format plate, OD 615 nm (AID 637; in the data active means inhibition above about 30%). Conditions: yeast transport mutant growth, absorbance 615 nm, 18 h; stronger effect = higher value.
Setting [9] is: H69AR cells + 2 uM doxorubicin, measured here: viability with 2 uM doxorubicin, stronger effect = lower value.
[10] abbreviates: H69AR cells, compound alone cytotoxicity.

Receptor tyrosine-protein kinase erbB-2 (Homo sapiens), sequence (P04626 whole entry, looked up): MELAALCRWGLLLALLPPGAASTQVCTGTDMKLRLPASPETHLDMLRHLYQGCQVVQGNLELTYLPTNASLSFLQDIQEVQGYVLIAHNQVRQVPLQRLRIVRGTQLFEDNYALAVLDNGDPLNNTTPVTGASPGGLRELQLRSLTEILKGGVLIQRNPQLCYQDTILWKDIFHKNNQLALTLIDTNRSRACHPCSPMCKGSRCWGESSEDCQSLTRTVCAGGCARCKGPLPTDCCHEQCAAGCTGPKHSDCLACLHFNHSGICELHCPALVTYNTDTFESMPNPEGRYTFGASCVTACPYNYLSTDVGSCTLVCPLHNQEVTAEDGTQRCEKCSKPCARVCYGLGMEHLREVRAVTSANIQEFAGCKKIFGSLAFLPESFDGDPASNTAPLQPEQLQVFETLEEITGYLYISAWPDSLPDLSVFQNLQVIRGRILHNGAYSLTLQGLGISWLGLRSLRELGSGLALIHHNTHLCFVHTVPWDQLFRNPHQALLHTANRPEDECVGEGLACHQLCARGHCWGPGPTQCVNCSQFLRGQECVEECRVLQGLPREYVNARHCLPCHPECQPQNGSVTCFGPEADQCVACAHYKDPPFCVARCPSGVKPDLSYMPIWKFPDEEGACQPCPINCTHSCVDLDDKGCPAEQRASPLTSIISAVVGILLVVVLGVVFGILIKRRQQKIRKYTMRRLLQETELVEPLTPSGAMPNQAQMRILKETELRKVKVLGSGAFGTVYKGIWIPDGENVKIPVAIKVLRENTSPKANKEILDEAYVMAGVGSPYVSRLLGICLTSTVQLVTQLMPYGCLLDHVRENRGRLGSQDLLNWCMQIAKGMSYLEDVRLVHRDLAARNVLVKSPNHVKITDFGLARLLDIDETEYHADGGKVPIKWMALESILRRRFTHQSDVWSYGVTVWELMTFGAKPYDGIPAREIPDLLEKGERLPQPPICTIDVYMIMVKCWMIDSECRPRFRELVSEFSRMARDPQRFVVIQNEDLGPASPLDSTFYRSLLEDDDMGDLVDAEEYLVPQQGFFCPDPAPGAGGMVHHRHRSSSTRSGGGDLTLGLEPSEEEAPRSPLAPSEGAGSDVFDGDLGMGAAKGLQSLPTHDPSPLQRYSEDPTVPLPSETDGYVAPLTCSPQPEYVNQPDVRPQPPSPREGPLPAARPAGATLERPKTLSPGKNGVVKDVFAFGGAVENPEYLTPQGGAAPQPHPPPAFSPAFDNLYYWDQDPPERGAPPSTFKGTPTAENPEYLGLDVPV

`Cc1cccc2sc(NC(=O)Cn3cccc3)nc12`: the viability (as a rule, a read-out of living cells in per cent, often relative to untreated cells) is 87% in assay [1]; 87% (inactive) in assay [3]; 107% (inactive) in assay [4]; 89.6% (inactive) in assay [5]; 97.8% in assay [6] (setting [9]); 89.6% in assay [6] (setting [10]). Besides, the Her2 level in assay [2] is 93.5% (inactive). The differential viability (reversal) in assay [6] (H69AR cells + 2 uM doxorubicin) is -8.27% (inactive). Also, the inhibition (in general, the drop in the measured response relative to a control, in per cent) is -1.67% (inactive) in assay [7] and -1.83% (inactive) in assay [8].

As to `O=C(c1ccco1)N1CCN(S(=O)(=O)c2ccc3c(c2)CCN3C(=O)C2CCC2)CC1`, the viability was 81.5% in assay [1]; 81.5% (inactive) in assay [3]; 101% (inactive) in assay [4]; 95.6% (inactive) in assay [5]; 83.9% in assay [6] (setting [9]); 95.6% in assay [6] (setting [10]). Further, the Her2 level in assay [2] was 130% (inactive). For the same compound, the differential viability (reversal) in assay [6] (H69AR cells + 2 uM doxorubicin) is 11.7% (inactive). The inhibition is -1.71% (inactive) in assay [7] and -6.5% (inactive) in assay [8].

Regarding `O=C(CCN1CCN(c2ccc(F)cc2)CC1)Nc1ccccc1F`, the viability in assay [1] is 91.5%; in assay [3], 91.5% (inactive); in assay [4] it was 90.4% (inactive); in assay [5] it was 86% (inactive); in assay [6] (setting [9]) it was 91.3%; in assay [6] (setting [10]), 86%. Moreover, the Her2 level in assay [2] was 91% (inactive). In addition, the differential viability (reversal) in assay [6] (H69AR cells + 2 uM doxorubicin) was -5.33% (inactive). In addition, the inhibition was -5.73% (inactive) in assay [7] and 4.75% (inactive) in assay [8].

In the case of `COc1ccccc1N1CCN(C(=O)c2ccc(S(=O)(=O)N3CCCCCC3)cc2)CC1`, the viability in assay [1] was 89.5%; in assay [3], 89.5% (inactive); in assay [4] it was 89.4% (inactive); in assay [5], 85.5% (inactive); in assay [6] (setting [9]), 88%; in assay [6] (setting [10]) it was 85.5%. In addition, the Her2 level in assay [2] was 98.5% (inactive). Besides, the differential viability (reversal) in assay [6] (H69AR cells + 2 uM doxorubicin) was -2.48% (inactive). Also, the inhibition in assay [7] was -5.73% (inactive); in assay [8] it was -3.44% (inactive).

Turning to `CC(=O)C1=C(C)NC(SCSc2ccccc2)=C(C#N)C1c1cccnc1` (stereo not given), the viability in assay [1] was 80%; in assay [3], 80% (inactive); in assay [4] it was 81.7% (inactive); in assay [5], 94.1% (inactive); in assay [6] (setting [9]), 87.5%; in assay [6] (setting [10]), 94.1%. In addition, in assay [2], the Her2 level was 106% (inactive). Besides, the differential viability (reversal) in assay [6] (H69AR cells + 2 uM doxorubicin) was 6.64% (inactive). Further, the inhibition in assay [7] is 0.91% (inactive); in assay [8], -1.64% (inactive).

With `O=C1c2oc3ccccc3c(=O)c2C(c2ccccn2)N1Cc1ccccc1` (stereo not given), the viability is 91.5% in assay [1]; 91.5% (inactive) in assay [3]; 95.6% (inactive) in assay [4]; 104% (inactive) in assay [5]; 94.7% in assay [6] (setting [9]); 104% in assay [6] (setting [10]). Further, in assay [2], the Her2 level was 110% (inactive). Besides, the differential viability (reversal) in assay [6] (H69AR cells + 2 uM doxorubicin) was 9.52% (inactive). The inhibition is 1.07% (inactive) in assay [7] and -8.87% (inactive) in assay [8].

In the case of `CCOC(=O)c1ccccc1NC(=O)c1ccc(NS(C)(=O)=O)cc1`, the viability in assay [1] was 93.5%; in assay [3], 93.5% (inactive); in assay [4], 97% (inactive); in assay [5] it was 80.7% (inactive); in assay [6] (setting [9]) it was 82.7%; in assay [6] (setting [10]) it was 80.7%. Moreover, in assay [2], the Her2 level was 83.5% (inactive). In addition, the differential viability (reversal) in assay [6] (H69AR cells + 2 uM doxorubicin) was -1.98% (inactive). In addition, the results for the inhibition in assay [7] and in assay [8] were -4.53% (inactive) and -3.81% (inactive), respectively.

Take `CC(=O)Nc1nc(-c2ccc(Cl)cc2)nc(C)c1C(C)=O`: the viability in assay [1] was 96.5%; in assay [3], 96.5% (inactive); in assay [4], 89% (inactive); in assay [5], 104% (inactive); in assay [6] (setting [9]), 94.6%; in assay [6] (setting [10]), 104%. Besides, in assay [2], the Her2 level was 89.5% (inactive). For the same compound, the differential viability (reversal) in assay [6] (H69AR cells + 2 uM doxorubicin) is 9.83% (inactive). The inhibition in assay [7] was -3.65% (inactive); in assay [8], -2.83% (inactive).

As to `CCNC(=O)N(C)c1nncnc1C(=O)NC`, the viability was 85% in assay [1]; 85% (inactive) in assay [3]; 89.8% (inactive) in assay [4]; 95.8% (inactive) in assay [5]; 89.6% in assay [6] (setting [9]); 95.8% in assay [6] (setting [10]). Besides, the Her2 level in assay [2] was 88% (inactive). Moreover, the differential viability (reversal) in assay [6] (H69AR cells + 2 uM doxorubicin) is 6.2% (inactive). Further, the inhibition was -3.6% (inactive) in assay [7] and 5.57% (inactive) in assay [8].

As for `c1cnc2c(SCc3ccc(-c4nnco4)cc3)cccc2c1`, the viability in assay [1] is 98.5%; in assay [3], 98.5% (inactive); in assay [4] it was 80.7% (inactive); in assay [5] it was 97.2% (inactive); in assay [6] (setting [9]), 85.2%; in assay [6] (setting [10]), 97.2%. For the same compound, the Her2 level in assay [2] is 101% (inactive). Further, in assay [6] (H69AR cells + 2 uM doxorubicin), the differential viability (reversal) was 12.1% (inactive). Moreover, the inhibition in assay [7] is -2.03% (inactive); in assay [8] it was -12.4% (inactive).

For the compound `N#Cc1c(N)n(CCNC(=O)c2cccs2)c2nc3ccccc3nc12`, the viability in assay [1] is 82.5%; in assay [3], 82.5% (inactive); in assay [4], 97.9% (inactive); in assay [5], 90.9% (inactive); in assay [6] (setting [9]) it was 98.5%; in assay [6] (setting [10]) it was 90.9%. For the same compound, the Her2 level in assay [2] is 84.5% (inactive). In assay [6] (H69AR cells + 2 uM doxorubicin), the differential viability (reversal) is -7.67% (inactive). Also, the inhibition in assay [7] is -5.6% (inactive); in assay [8] it was -0.16% (inactive).

Consider `Cc1cccc(C2c3c(n(C)c(=O)n(C)c3=O)N=C3c4ccccc4C(=O)C32)c1` (stereo not given), for which the viability in assay [1] is 101%; in assay [3] it was 101% (inactive); in assay [4], 43.8% (inactive); in assay [5], 24.3% (active); in assay [6] (setting [9]), 34%; in assay [6] (setting [10]), 24.3%. Moreover, the Her2 level in assay [2] was 82.5% (inactive). For the same compound, the differential viability (reversal) in assay [6] (H69AR cells + 2 uM doxorubicin) was -9.63% (inactive). For the same compound, the inhibition in assay [7] is -7.47% (inactive); in assay [8], 0.32% (inactive).

Consider `CC(=O)c1c(NCCc2ccccc2)cc(C)oc1=O`, for which the viability in assay [1] was 99.5%; in assay [3], 99.5% (inactive); in assay [4] it was 119% (inactive); in assay [5] it was 101% (inactive); in assay [6] (setting [9]), 91.5%; in assay [6] (setting [10]), 101%. In assay [2], the Her2 level was 86% (inactive). The differential viability (reversal) in assay [6] (H69AR cells + 2 uM doxorubicin) is 9.25% (inactive). The inhibition was -2.57% (inactive) in assay [7] and -4.83% (inactive) in assay [8].

As for `CCOc1ccc(N(C(C)=O)C2C=CS(=O)(=O)C2)cc1` (stereo not given), the viability in assay [1] was 91.5%; in assay [3] it was 91.5% (inactive); in assay [4] it was 95.7% (inactive); in assay [5], 94.9% (inactive); in assay [6] (setting [9]) it was 92.4%; in assay [6] (setting [10]), 94.9%. The Her2 level in assay [2] was 90.5% (inactive). The differential viability (reversal) in assay [6] (H69AR cells + 2 uM doxorubicin) is 2.48% (inactive). For the same compound, the figures for the inhibition in assay [7] and in assay [8] were -1.87% (inactive) and 0.33% (inactive), respectively.
